Bioassay records (PubChem BioAssay)
STAT1 blocker = STAT1 signaling inhibition | NIH 3T3 STAT1-luciferase reporter, IFN-gamma, luminescence | inhibition, % at 5.5 µM | 0.35% of 200,000 active;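 active = inhibition above a set limit, the mean inhibition across all tested compounds plus 3 SD, cut at about 34% in these data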;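 also: 0% = IFN-gamma with DMSO and 100% = IFN-gamma with 300 µM nifuroxazide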
STAT3 act-1 = STAT3 signaling activation | U3A cells, IL-6 STAT3-luciferase reporter, luminescence; 100% = signal with IL-6 EC80 alone | activation (% of control), % at 5.6 µM | 0.91% of 190,000 active | AID 871;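 active = activation above the screen-wide mean of compound activation plus 3 SD, cut at about 130% in these data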;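 also: 0% = background luminescence of wells with medium and substrate only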
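Test system: Human STAT1-deficient U3A cells with stable STAT3-luciferase reporter | Also added: Interleukin-6, 33 ng/mL | Timing: Compound pre-incubation 1 h before IL-6, then 6 h stimulation at 37 °C | Technique: Luciferase reporter luminescence | Read-out: Percent of IL-6-only median luminescence | Benchmarks: IL-6-only wells as 100% reference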
TNF necrop inh = TNF-alpha cell death inhibition in Jurkat FADD-/- cells | Jurkat FADD-/- TNF necroptosis rescue, ATP luminescence, 24 h; 0 = TNF only, 100 = no-TNF cells | activation (protection from cell death), % at 10 µM | AID 463075 | 0.068% of 220,000 active;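 active = activation, meaning protection from cell death, of at least 50% relative to plate controls; inactive = activation below 50%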;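 also: necroptosis triggered by 40 ng/mL TNF-alpha added together with compound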
L929 necroptosis = L929 zVAD cell death inhibition | 0.38% of 220,000 active | viability rescue, % at 10 µM | L929 zVAD necroptosis rescue, ATP luminescence, 24 h; with zVAD 60 µM;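 active = activation, scaled between plate controls, above about 75%, limit read from the data; inactive = activation under that limit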;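 also: 0% = zVAD with DMSO and 100% = DMSO alone without zVAD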
STAT3 blocker = inhibitors of IL-6 induced STAT3 signaling. U3A cells, IL-6 STAT3-luciferase reporter, luminescence; host cell line lacks STAT1. AID 862. 0.89% of 190,000 active. inhibition, % at 5.5 µM;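 active = inhibition above the mean inhibition across all screened compounds plus 3 SD, cut at about 44% in these data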;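 also: 0% = DMSO only wells and 100% = 100 µM nifuroxazide control wells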
STAT3 act-2 = confirmation of STAT3 signaling activators; 64% of 1,200 active; U3A STAT3-luciferase reporter, IL-6 potentiation, luminescence; U3A cells lack STAT1; 100 means same as IL-6 alone; potentiation (% of control), % at 5.7 µM; shares compounds with STAT3 act-1; AID 1267;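 active = percent activation of the STAT3 luciferase reporter above a set limit taken from the earlier primary screen, cut at about 130% in these data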;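 also: 0% = background signal of medium plus substrate and 100% = median of IL-6 with DMSO wells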
NFkB act STAT3ct = counter-screen for STAT3 activators: NF-kappaB activation; shares compounds with STAT3 act-1; human cells, NF-kappaB reporter activation; activation (% of control), % at 5.7 µM; 11% of 1,200 active; AID 1309; in the data active = activation above about 120%;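 also: reporter induced by TNF-alpha stimulation; 100% = median of stimulated DMSO wells and 0% = no signal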
STAT1 act STAT3c = counter-screen for STAT3 activators: STAT1 activation; shares compounds with STAT3 act-1; NIH 3T3 STAT1-luciferase reporter, IFN-gamma, luminescence; activation (% of control), % at 5.7 µM; 13% of 1,200 active; AID 1318;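 active = activation above the solvent-only control well mean plus 3 SD, set per screening run, cut at about 120% in these data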;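 also: 100% = IFN-gamma with DMSO median signal so 100% means no change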
An asterisk follows results filed as active. This is a sample that favours compounds with a hit; in the whole collection about 2.1% have one here.

For Brc1ccc(-c2cn3c(n2)CCc2ccc4cccnc4c2-3)cc1 the results were STAT1 blocker 4.8, STAT3 act-1 156.7*, TNF necrop inh -2.1, L929 necroptosis 0.1, STAT3 blocker -66.6, STAT3 act-2 148.9*, NFkB act STAT3ct 100.8 and STAT1 act STAT3c 89.5.
`CCOC(=O)/C=C/C(=O)Nc1nccs1` gave STAT1 blocker 31.5, STAT3 act-1 97.2, TNF necrop inh 10.0, L929 necroptosis 60.3 and STAT3 blocker 1.9.
For Cc1nnc(NC(=O)c2oc3c(ccc4ccccc43)c2C)s1 the results were STAT1 blocker -7.7, STAT3 act-1 149.9*, TNF necrop inh -5.2, L929 necroptosis 0.1, STAT3 blocker -58.6, STAT3 act-2 146.0*, NFkB act STAT3ct 106.0 and STAT1 act STAT3c 101.7.
For Clc1ccccc1-c1ccc(/C=N/Nc2nncc(-c3ccccc3)n2)o1 the results were STAT1 blocker 2.6, STAT3 act-1 162.9*, TNF necrop inh 0.2, L929 necroptosis 1.9, STAT3 blocker -73.8, STAT3 act-2 154.3*, NFkB act STAT3ct 103.3 and STAT1 act STAT3c 107.3.
For COCc1cc(C)nc2sc(C(=O)NN)c(-n3cccc3)c12 the results were STAT1 blocker 4.8, STAT3 act-1 136.8*, TNF necrop inh 0.2, L929 necroptosis 4.5, STAT3 blocker -37.1, STAT3 act-2 139.0*, NFkB act STAT3ct 118.0 and STAT1 act STAT3c 100.8.
`CCC(=O)N1CCN(c2ccccc2NC(=O)COc2ccccc2Cl)CC1` gave STAT1 blocker 5.8, STAT3 act-1 155.6*, TNF necrop inh -0.6, L929 necroptosis -0.5, STAT3 blocker -60.6, STAT3 act-2 142.7*, NFkB act STAT3ct 106.0 and STAT1 act STAT3c 99.7.
`CSc1cccc(NC(=S)N(CCCN2CCCC2)Cc2cccs2)c1` gave STAT1 blocker 0.5, STAT3 act-1 86.3, TNF necrop inh 2.0, L929 necroptosis -0.1 and STAT3 blocker 18.7.
COC(=O)C1=C(C)N(CCc2c[nH]c3ccccc23)C(=O)/C1=C\N(C)C was read as STAT1 blocker -3.0, STAT3 act-1 97.6, TNF necrop inh -1.6, L929 necroptosis 0.9 and STAT3 blocker 12.8.
For Cc1cc(N)c(-n2cc3c(=O)n(C)c(=O)n(C)c3c2)cc1C the results were STAT1 blocker -25.7, STAT3 act-1 105.1, TNF necrop inh -1.3, L929 necroptosis 1.6 and STAT3 blocker -2.9.
`CC(=O)c1cccc(NC(=O)C(NC(C)C)c2ccccc2)c1` (centres undefined) gave STAT1 blocker -2.5, STAT3 act-1 107.2, TNF necrop inh 1.3, L929 necroptosis 0.4 and STAT3 blocker -2.3.
CN1c2ccsc2/C(=N/Nc2ccc(F)cc2)CS1(=O)=O was read as STAT1 blocker -12.3, STAT3 act-1 125.9, TNF necrop inh 0.2, L929 necroptosis -0.2 and STAT3 blocker -30.7.
For Cc1cc(-n2c(C)cc(C(=O)CSc3nc(N)cc(=O)[nH]3)c2C)no1 the results were TNF necrop inh -4.7 and L929 necroptosis -1.0.
`Cc1ccc(-n2nc(C)c3c2OC(N)=C(C#N)C3c2ccoc2)cc1` (centres undefined) gave STAT1 blocker 5.6, STAT3 act-1 176.5*, TNF necrop inh -2.2, L929 necroptosis 0.2, STAT3 blocker -84.7, STAT3 act-2 152.9*, NFkB act STAT3ct 103.7 and STAT1 act STAT3c 91.5.
Screening COc1ccc(-n2c(SCc3nnc(-c4ccccc4)o3)nnc2-c2ccccc2)cc1 returned STAT1 blocker -10.1, STAT3 act-1 105.3, TNF necrop inh -7.1, L929 necroptosis 0.5 and STAT3 blocker 1.5.
`c1ccc(C2Oc3ccccc3C3CC(c4cccs4)=NN32)cc1` (centres undefined) gave STAT1 blocker -4.4, STAT3 act-1 99.8, TNF necrop inh -0.5, L929 necroptosis 0.5 and STAT3 blocker -4.8.
